Among the data in ChEMBL document CHEMBL1132993, “Novel benzofuran and benzothiophene biphenyls as inhibitors of protein tyrosine phosphatase 1B with antihyperglycemic properties” (J Med Chem, 2000) are Average inhibition, IC50 and Decrease values, retold here.

SMILES strings stand for the structures.

Assay [1] deals with T1, Tyrosine-protein phosphatase non-receptor type 1 (Homo sapiens) (UniProt P18031).
T1 sequence (whole entry): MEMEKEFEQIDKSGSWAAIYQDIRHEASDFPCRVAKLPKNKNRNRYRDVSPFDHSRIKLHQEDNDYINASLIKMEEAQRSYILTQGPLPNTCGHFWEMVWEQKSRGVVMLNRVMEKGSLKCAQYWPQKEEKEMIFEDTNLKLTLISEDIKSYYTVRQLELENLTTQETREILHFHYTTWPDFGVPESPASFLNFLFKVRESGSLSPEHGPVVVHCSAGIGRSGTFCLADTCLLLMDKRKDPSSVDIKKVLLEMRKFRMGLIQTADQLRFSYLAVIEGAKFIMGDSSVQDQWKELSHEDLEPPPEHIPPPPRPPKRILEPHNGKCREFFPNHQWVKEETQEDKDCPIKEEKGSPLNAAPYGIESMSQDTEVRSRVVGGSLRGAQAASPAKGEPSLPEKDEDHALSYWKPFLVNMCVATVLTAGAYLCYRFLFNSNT
The experiment in a line: In vitro inhibitory activity against recombinant human Protein Tyrosine Phosphatase 1b at a concentration of 1 uM. Put shortly:
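Recombinant human PTP1B was preincubated 10 min at 37 °C with compound at 1 µM, then given 50 µM tri-phosphorylated insulin receptor dodecapeptide for 30 min at 37 °C. Liberated phosphate was measured by malachite green-molybdate absorbance at 650 nm, in quadruplicate. Values are inhibition expressed as percent of phosphatase control.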

The target in assay [2] is T2, Tyrosine-protein phosphatase non-receptor type 1 (Homo sapiens, UniProt P18031).
T2 sequence (P18031 whole entry): T1 sequence (whole entry)
As to the kind of experiment: In vitro inhibitory activity against human recombinant protein tyrosine phosphatase 1b (PTP1B). A digest of the protocol:
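Recombinant human PTP1B, diluted in pH 7.4 Tris-HCl/EDTA/β-mercaptoethanol buffer, preincubated 10 min at 37 °C with compound in HEPES pH 7.4. Reaction ran 30 min at 37 °C. Released phosphate was read by malachite green-ammonium molybdate at 650 nm, in quadruplicate. IC50 came from four-parameter logistic regression.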

For assay [3], the system named is Mus musculus. The experiment in a line: Percentage decrease in plasma glucose in the ob/ob mouse model at 100 mg/kg/day administered per orally. In kind it is functional. Particulars: route oral. Put shortly: (§1)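 Genetically obese C57 B1/6J ob/ob diabetic mice, four to six per group, dosed orally once daily for 4 days. Plasma glucose is expressed as percent change relative to the vehicle-treated group, with p < 0.05 versus vehicle. Changes that are not significant are generally less than -15%. Ciglitazone served as the reference standard.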

The target of assay [4] is T2, Tyrosine-protein phosphatase non-receptor type 1. The experiment in a line: in vitro inhibitory activity against recombinant human Protein Tyrosine Phosphatase 1b. A digest of the protocol: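 Recombinant human PTP1B, diluted in pH 7.4 Tris-HCl/EDTA/β-mercaptoethanol buffer, preincubated 10 min at 37 °C with compound in HEPES pH 7.4. Substrate was the insulin receptor 1142-1153 dodecapeptide phosphorylated at Y1146/1150/1151, 50 µM final. Reaction ran 30 min at 37 °C. Released phosphate was read by malachite green-ammonium molybdate at 650 nm, in quadruplicate. IC50 came from four-parameter logistic regression.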

Assay [5] addresses T1, Tyrosine-protein phosphatase non-receptor type 1 (Homo sapiens). Particulars: 0.1 uM.
Assay [6] has as its system Mus musculus. As to the kind of experiment: percentage decrease in plasma glucose in the ob/ob mouse model at 100 mg/kg/day administered per orally. The class given is functional. Particulars: route oral. Put shortly: as §1
Assay [7] relates to Mus musculus. As to the kind of experiment: percentage decrease in plasma glucose in the ob/ob mouse model at 25 mg/Kg/day administered per orally. The class given is functional. Put shortly:
as §1

The target in assay [8] is Dual specificity protein phosphatase 3 (Homo sapiens, UniProt P51452). As to the kind of experiment: in vitro inhibitory activity against Dual specificity protein phosphatase 3.
Assay [9] deals with Mus musculus. As to the kind of experiment: percentage decrease in plasma glucose in the ob/ob mouse model at 25 mg/kg/day administered per orally. Particulars: route oral. In kind it is functional. A digest of the protocol: as §1
Assay [10] has as its target Receptor-type tyrosine-protein phosphatase F (Homo sapiens, UniProt P10586). As to the kind of experiment: in vitro inhibitory activity against LAR.
Assay [11] can be described thus: in vitro inhibitory activity against PTP-a.
The nature of assay [12]: in vitro inhibitory activity against He-PTP.
In assay [13] the target is T1, Tyrosine-protein phosphatase non-receptor type 1 (Homo sapiens). Particulars: 0.25 uM.

Broadly, the IC50 is the concentration needed to halve the response being measured.

Chain of Dual specificity protein phosphatase 3 (P51452 whole entry): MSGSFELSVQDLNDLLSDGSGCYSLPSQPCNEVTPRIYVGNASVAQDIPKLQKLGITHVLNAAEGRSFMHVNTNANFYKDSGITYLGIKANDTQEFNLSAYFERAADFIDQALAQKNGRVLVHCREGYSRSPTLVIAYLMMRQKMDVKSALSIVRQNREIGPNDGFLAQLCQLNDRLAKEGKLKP
Chain of Receptor-type tyrosine-protein phosphatase F (P10586 whole entry): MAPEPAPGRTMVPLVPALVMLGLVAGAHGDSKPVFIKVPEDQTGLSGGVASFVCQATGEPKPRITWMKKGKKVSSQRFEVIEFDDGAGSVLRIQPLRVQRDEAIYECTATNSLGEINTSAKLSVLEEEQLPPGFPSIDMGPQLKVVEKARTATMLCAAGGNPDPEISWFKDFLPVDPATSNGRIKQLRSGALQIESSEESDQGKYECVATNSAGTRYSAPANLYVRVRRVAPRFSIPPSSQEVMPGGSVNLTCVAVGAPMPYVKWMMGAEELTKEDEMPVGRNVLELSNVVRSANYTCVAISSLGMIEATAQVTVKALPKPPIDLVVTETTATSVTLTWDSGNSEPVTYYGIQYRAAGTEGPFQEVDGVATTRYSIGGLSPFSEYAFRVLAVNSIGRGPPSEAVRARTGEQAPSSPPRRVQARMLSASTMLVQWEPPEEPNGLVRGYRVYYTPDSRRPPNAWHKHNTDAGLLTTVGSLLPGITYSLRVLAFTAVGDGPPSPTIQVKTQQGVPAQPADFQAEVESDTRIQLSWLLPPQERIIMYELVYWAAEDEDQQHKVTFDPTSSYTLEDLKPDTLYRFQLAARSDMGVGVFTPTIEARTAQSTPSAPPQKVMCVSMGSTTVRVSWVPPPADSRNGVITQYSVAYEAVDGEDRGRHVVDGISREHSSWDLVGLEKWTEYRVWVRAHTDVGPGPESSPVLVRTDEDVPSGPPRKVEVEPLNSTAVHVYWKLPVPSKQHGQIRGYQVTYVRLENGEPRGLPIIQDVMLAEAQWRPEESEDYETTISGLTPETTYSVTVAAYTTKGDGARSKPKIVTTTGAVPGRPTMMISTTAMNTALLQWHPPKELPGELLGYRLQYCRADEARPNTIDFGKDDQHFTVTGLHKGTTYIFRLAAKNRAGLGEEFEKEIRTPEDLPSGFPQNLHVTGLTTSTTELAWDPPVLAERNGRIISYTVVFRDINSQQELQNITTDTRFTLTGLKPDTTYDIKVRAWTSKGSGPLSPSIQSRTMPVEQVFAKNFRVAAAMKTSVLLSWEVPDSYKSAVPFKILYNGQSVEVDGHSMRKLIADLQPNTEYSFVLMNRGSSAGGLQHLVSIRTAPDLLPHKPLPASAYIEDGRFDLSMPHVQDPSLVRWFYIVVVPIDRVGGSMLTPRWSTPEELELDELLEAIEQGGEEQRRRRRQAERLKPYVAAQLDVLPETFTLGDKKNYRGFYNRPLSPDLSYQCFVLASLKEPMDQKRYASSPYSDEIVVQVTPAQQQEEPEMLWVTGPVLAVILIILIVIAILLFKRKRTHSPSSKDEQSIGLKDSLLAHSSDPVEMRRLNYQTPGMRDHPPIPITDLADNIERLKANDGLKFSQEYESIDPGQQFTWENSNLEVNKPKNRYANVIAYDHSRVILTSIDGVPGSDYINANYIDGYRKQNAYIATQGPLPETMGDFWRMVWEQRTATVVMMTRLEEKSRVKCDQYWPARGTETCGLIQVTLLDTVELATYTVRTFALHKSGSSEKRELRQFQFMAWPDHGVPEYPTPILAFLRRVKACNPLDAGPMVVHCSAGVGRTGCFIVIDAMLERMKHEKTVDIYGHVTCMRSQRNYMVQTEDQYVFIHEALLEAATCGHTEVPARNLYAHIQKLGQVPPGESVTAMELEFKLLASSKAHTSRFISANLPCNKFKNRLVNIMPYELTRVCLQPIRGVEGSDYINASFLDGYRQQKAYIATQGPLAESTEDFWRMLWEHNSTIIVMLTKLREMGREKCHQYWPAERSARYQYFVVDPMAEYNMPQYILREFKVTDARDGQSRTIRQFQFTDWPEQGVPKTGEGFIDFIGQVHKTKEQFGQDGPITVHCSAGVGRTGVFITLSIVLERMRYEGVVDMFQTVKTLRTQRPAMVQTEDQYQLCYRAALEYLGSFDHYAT

Consider `Oc1ccc(-c2ccc(-c3c(Cc4ccccc4)oc4ccccc34)cc2)cc1Br`, for which the Average inhibition in assay [1] was -59.

On to `O=C(O)[C@@H](Cc1ccccc1)Oc1ccc(-c2ccc(-c3nc4cccnc4n3Cc3ccccc3)cc2)cc1`, for which the Average inhibition in [1] was -19.

Regarding `Cc1oc(-c2ccc(C(F)(F)F)cc2)nc1-c1ccc(-c2ccc(OCC(=O)O)cc2)cc1`, the IC50 in assay [2] came out at 800 nM. In addition, in assay [3], the Decrease is recorded as 40%.

As for `O=C(O)/C=C\C(=O)Nc1cc(-c2ccc(-c3c(Cc4ccccc4)oc4ccccc34)cc2)ccc1O`, the IC50 in [4] worked out at 460 nM.

Take `CCCc1cc(-c2ccc(-c3c(Cc4ccccc4)oc4ccccc34)cc2)ccc1O[C@@H](Cc1ccccc1)C(=O)O`: the Average inhibition in assay [5] is -59.

For `Oc1c(Br)cc(-c2ccc(-c3c(Cc4ccccc4)oc4ccccc34)cc2)cc1Br`, the Average inhibition in assay [1] is -43.

Consider `O=C(O)[C@@H](Cc1ccccc1)Oc1ccc(-c2ccc(-c3c(C(O)c4ccccc4)oc4ccccc34)cc2)cc1` (stereo partly drawn), for which, in assay [2], the IC50 amounted to 110 nM. The Decrease in assay [6] was -1%; in assay [7], 21%.

Take `O=C(O)[C@H](Cc1ccccc1)Oc1ccc(-c2ccc(-c3c(Cc4ccccc4)oc4ccccc34)cc2)cc1`: the IC50 came out at 15900 nM in assay [8], 3250 nM in [10], 33700 nM in [11] and 7100 nM in [12]. Further, the Decrease in assay [6] is reported as 40%; in assay [9] it was 27%.

With `O=C(O)CCC(=O)Nc1cc(-c2ccc(-c3c(Cc4ccccc4)oc4ccccc34)cc2)ccc1O`, the IC50 in assay [4] amounted to 920 nM.

`O=C(O)[C@H](Cc1ccccc1)Oc1ccc(-c2ccc(-c3c(Cc4ccc(F)cc4)oc4ccccc34)cc2)cc1` registered an Average inhibition in [13] of -38.
